Assay results: ChEMBL document CHEMBL4342526, “Exploration of the Structural Space in 4(3H)-Quinazolinone Antibacterials” (J Med Chem, 2020)
≈ marks a conversion by molar mass, not a printed value.

Columns and labels:
[1] = Protein binding in human plasma at 10 uM measured after 6 hrs UV-UPLC based rapid equilibrium dialysis method; format: ADME, cell-free
Method in brief: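 Rapid equilibrium dialysis: human plasma was cleared by centrifugation and spiked from a 1 mM DMSO stock to a final 10 μM, against 0.1 M PBS pH 7.4. Dialysis ran 6 h at 37 °C with orbital shaking. Buffer (free) and plasma (total) aliquots were mixed with internal standard in acetonitrile and measured by UPLC-UV at 285 nm. B% = (Cp−Cf)/Cp×100.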

Staphylococcus aureus [2] = assay: Selectivity ratio of MIC for Staphylococcus aureus ATCC 29213 in presence of bovine serum albumin to MIC for Staphylococcus aureus ATCC 29213 in absence of bovine serum albumin; format: functional
Method in brief: (§1)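 S. aureus ATCC29213 MIC was run by CLSI microdilution in cation-adjusted Mueller–Hinton broth plus 2% NaCl, with and without 0.5% bovine serum albumin. Compounds were two-fold serially diluted in triplicate, inoculum was 5 × 10^5 CFU/mL, and plates were incubated at 37 °C for 16–20 h. The endpoint was the lowest concentration with no visible growth.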

Staphylococcus aureus [3] = assay: Antibacterial activity against Staphylococcus aureus ATCC 29213 measured after 16 to 20 hrs by microdilution method; format: functional
Method in brief: (§2)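 CLSI broth microdilution: two-fold serial dilutions in triplicate in cation-adjusted Mueller–Hinton broth with 2% NaCl, inoculum 5 × 10^5 CFU/mL, incubated at 37 °C for 16–20 h. MIC is the lowest concentration preventing visible growth.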

[4] = Selectivity index, ratio of IC50 for human HeLa cells to MIC for clindamycin/erythromycin/spectinomycin-resistant mec-positive Staphylococcus aureus NRS70; format: toxicity
Method in brief: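 HeLa cytotoxicity by XTT assay in triplicate, IC50 by nonlinear regression; ratio IC50 over broth microdilution MIC against NRS70.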

Staphylococcus aureus [5] = assay: Antibacterial activity against Staphylococcus aureus ATCC 29213 measured after 16 to 20 hrs in presence of bovine serum albumin by microdilution method; format: functional; method in brief: as §1
HeLa = assay: Cytotoxicity against human HeLa cells assessed as reduction in cell viability measured after 16 hrs by XTT assay; format: cell-based
Method in brief: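 HeLa cells (ATCC CCL-2), run in triplicate. Viability was read by XTT, and IC50 was obtained by nonlinear regression.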

Staphylococcus aureus [6] = assay: Antibacterial activity against multi-drug resistant mecA-positive Staphylococcus aureus ATCC 27660 measured after 16 to 20 hrs by microdilution method; format: functional
Method in brief: (§3)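 CLSI broth microdilution; two-fold serial compound dilutions in triplicate in cation-adjusted Mueller–Hinton broth with 2% NaCl, inoculum 5 × 10^5 CFU/mL; 37 °C for 16–20 h; MIC = lowest concentration with no visible growth.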

Staphylococcus aureus [7] = assay: Antibacterial activity against multi-drug resistant mecA-positive Staphylococcus aureus NRS119 measured after 16 to 20 hrs by microdilution method; format: functional; method in brief: as §3
Staphylococcus aureus [8] = assay: Antibacterial activity against clindamycin/erythromycin/spectinomycin-resistant mec-positive Staphylococcus aureus NRS70 measured after 16 to 20 hrs by microdilution method; format: functional; method in brief: as §3
Staphylococcus aureus [9] = assay: Antibacterial activity against multi-drug resistant mec-positive Staphylococcus aureus USA300 measured after 16 to 20 hrs by microdilution method; format: functional; method in brief: as §3
[10] = AUC (0 to last) in ICR mouse at 5 mg/kg, iv by UV-UPLC analysis; format: ADME, organism-based; parameters: dose 5 mg/kg, route intravenous, time 0 - last; details: in vivo
Method in brief: (§4)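 Female ICR mice, 6–8 weeks old, 20–25 g. Each received 50 μL by tail-vein injection (5 or 10 mg/kg) of a filter-sterilized 2 or 4 mg/mL solution in 20% DMSO/10% Tween-80/70% water. Terminal blood was collected and plasma harvested by centrifugation. Plasma was precipitated with acetonitrile containing internal standard, and the supernatant was analyzed by C18 UPLC with UV detection at 285 nm.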

[11] = Clearance in ICR mouse at 5 mg/kg, iv by UV-UPLC analysis; format: ADME, organism-based; details: in vivo; method in brief: as §4
[12] = Clearance in ICR mouse at 5 mg/kg, iv by UV-UPLC analysis relative to hepatic blood flow; format: ADME, organism-based; details: in vivo; method in brief: as §4
[13] = Solubility of the compound in water; format: physicochemical; details: buffer
Enterococcus faecium = assay: Antibacterial activity against Enterococcus faecium NCTC 7171 measured after 16 to 20 hrs by microdilution method; format: functional; method in brief: as §2

Structure (SMILES) | PPB [1] | selectivity ratio (Staphylococcus aureus [2]) | MIC (Staphylococcus aureus [3]) | selectivity ratio [4] | MIC (Staphylococcus aureus [5]) | IC50 (HeLa) | MIC (Staphylococcus aureus [6]) | MIC (Staphylococcus aureus [7]) | MIC (Staphylococcus aureus [8]) | MIC (Staphylococcus aureus [9]) | AUC(0-t) [10] | clearance [11] | CL [12] | solubility [13] | MIC (Enterococcus faecium)
N#Cc1ccc(CSc2nc3ccccc3c(=O)n2-c2cccc(C(=O)O)c2)cc1 | > 99.9% | <=4 | 2 µg/mL (≈ 4.84 µM) | 39 | 8 µg/mL | 78 µg/mL (≈ 189 µM) |  |  |  |  |  |  |  |  | 
Cc1ccc(C(=O)O)cc1-n1c(/C=C/c2ccc(C#N)cc2)nc2ccccc2c1=O | > 99.9% |  | 2 µg/mL (≈ 4.91 µM) | 15 | 16 µg/mL | 60 µg/mL (≈ 147 µM) | 4 µg/mL (≈ 9.82 µM) | 4 µg/mL (≈ 9.82 µM) | 4 µg/mL (≈ 9.82 µM) | 1 µg/mL (≈ 2.45 µM) |  |  |  |  | 
N#Cc1ccc(/C=C/c2nc3ccccc3c(=O)n2-c2cc(C(=O)O)ccc2Cl)cc1 | > 99.9% |  | 2 µg/mL (≈ 4.67 µM) | > 64 | 16 µg/mL | > 128 µg/mL | 2 µg/mL (≈ 4.67 µM) | 2 µg/mL (≈ 4.67 µM) | 2 µg/mL (≈ 4.67 µM) | 1 µg/mL (≈ 2.34 µM) |  |  |  |  | 
N#Cc1ccc(/C=C/c2nc3ccccc3c(=O)n2-c2cccc(S(N)(=O)=O)c2)cc1 | 97.1% | <=4 | 0.25 µg/mL (≈ 0.583 µM) | > 1070 | 0.5 µg/mL | > 64 µg/mL | 0.06 µg/mL (≈ 0.14 µM) | 0.125 µg/mL (≈ 0.292 µM) | 0.06 µg/mL (≈ 0.14 µM) | 0.06 µg/mL (≈ 0.14 µM) | 850 ng·h/mL | 98 mL/min/kg | > 10% |  | 
O=C(O)c1cccc(-n2c(CCc3ccc(F)cc3)nc3ccccc3c2=O)c1 | > 99.9% | <=4 | 2 µg/mL (≈ 5.15 µM) | 40 | 8 µg/mL | 79 µg/mL (≈ 203 µM) | 4 µg/mL (≈ 10.3 µM) | 4 µg/mL (≈ 10.3 µM) |  | 1 µg/mL (≈ 2.57 µM) |  |  |  |  | 
N#Cc1ccc(/C=C/c2nc3ccccc3c(=O)n2-c2ccccc2O)cc1 | 98.1% |  | 0.015 µg/mL (≈ 0.0411 µM) | 667 | 0.125 µg/mL | 40 µg/mL (≈ 109 µM) | 0.25 µg/mL (≈ 0.684 µM) |  | 0.06 µg/mL (≈ 0.164 µM) | 0.03 µg/mL (≈ 0.0821 µM) |  |  |  | Insoluble | 
N#Cc1ccc(/C=C/c2nc3ccccc3c(=O)n2-c2cccc(NC(=O)CCc3cnc[nH]3)c2)cc1 |  |  | 8 µg/mL (≈ 16.4 µM) |  |  |  |  |  |  |  |  |  |  |  | 16 µg/mL (≈ 32.9 µM)
O=C(O)c1cccc(-n2c(/C=C/c3ccc(I)cc3)nc3ccccc3c2=O)c1 | > 99.9% |  | 0.5 µg/mL (≈ 1.01 µM) | 200 | 16 µg/mL | 100 µg/mL (≈ 202 µM) | 0.5 µg/mL (≈ 1.01 µM) | 2 µg/mL (≈ 4.05 µM) | 0.5 µg/mL (≈ 1.01 µM) | 0.25 µg/mL (≈ 0.506 µM) |  |  |  |  | 
